Assay results taken from the EternaBench riboswitch data.

System: MS2 coat protein
Test: apparent Kd, MS2 coat protein; higher = weaker binding; RNA-MaP array; FMN 200 µM where present
How it was run: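 Designs on Illumina sequencing-chip clusters, transcribed by stalled E. coli RNA polymerase, were exposed to SNAP-549-labelled MS2 coat protein in doubling steps from 0.7 or 1.5 nM up to 3 µM, without and then with constant ligand. The buffer held 100 mM Tris-HCl pH 7.5, 80 mM KCl, 4 mM MgCl2, BSA, DTT, yeast tRNA and Tween-20. Apparent Kd values are medians of filtered per-cluster binding-curve fits to green signal normalised to red-channel RNA signal and control-cluster median Fmax.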

[1] = designed as: ON switch for flavin mononucleotide, no ligand
[2] = ligand present: flavin mononucleotide, designed as: ON switch for flavin mononucleotide
[3] = designed as: OFF switch for flavin mononucleotide, no ligand
[4] = ligand present: flavin mononucleotide, designed as: OFF switch for flavin mononucleotide

Sequence	apparent Kd [1]	apparent Kd [2]	apparent Kd [3]	apparent Kd [4]
AUUUAAAAGCAGAAGGGCAAGGUGGAUCCCUCACAUGAGGAUCACCCAUGUCUAGGCUUUACCGUGCAGGAUAUGCAAGUAAUA	26 nM	58.5 nM		
CUUUUGUGAGGAUAUUCGUAGUAGGGUCAUGGCAUUAUUAUGAAGAAGGCACAUGAGGAUCACCCAUGUACCUU			17.3 nM	34.6 nM
UUAUUGGGACAGAAGGGCAUUUACAUGAGGAUCACCCAUGUUCAUCAUUGCAGGAUAUGUAUUACAUGAGGAUCAUCUAUGUUA	259 nM	36.9 nM		
GGUGGGUUGCUACCGGCACAUGAGGAUCACCCAUGUUUUGGGAAGGAUAUGGUACCUAUUUGGUACCAGAAGGUCCCGUUGGUG	330 nM	239 nM		
AUUUAGUGAGGAUAUGUGGCUUCGAUCGUGAGAUCGAGGCUACAGAAGGCACAUGAGGAUCACCCAUGUUCCUC			37.6 nM	498 nM
UGUUGUAUUACAGGAUAUCUAGUAUUUUUACUUAGAGAAGGGUAUUCACAUGAGGAUCACCCAUGUAUAUACGAGGAAGUUGUG	28.8 nM	29.8 nM		
AAAUAAACUACGAAGAUAUCCUCACAUGAGGAUCACCCAUGUCAGGAUAUUUGUCCUAAAAGGACAGAGAAGGGACGUCGUAGA			5.09 nM	7.54 nM
GCCUUAUCGGUCAGGAUAUACACCUGUUAGUUGUUGUAGAAGGGACAUGAGGAUCACCCAUGUACAUUACAUUG			23.1 nM	40.1 nM
AUCUUGAGAGGAUAUACAUGAGGAUCACCCAUGUUGCUAACACCAUGAGCUCAUUUACGUAGAAGGCUCAUUUG			18 nM	18.6 nM
AAAUGAUGUCAGGAUAUUGACGUUAAAAGAACGCAAGAAGGGACAACAUGAGGAUCACCCAUGUGGUCCUAUAA			14.9 nM	34 nM
AAACAUGUCCGAGGAUAUCUGAGAUCAUUUUCAAGAGAAGGCGGACAUGAGGAUCACCCAUGUCUCUCCUCAUCAACGCCAAAU			26.9 nM	51.7 nM
AUGUAUCACACAGGAUAUACAUGAGGAUCACCCAUGUGUCCUCCGUAAUUGACACCAAUUACGCUGUAGAAGGGUGUGAUACAU			274 nM	204 nM
CGCCUCAGUUCAGGAUAUGUAUGGGUCUAACGAACAGAAGGGAACAUGAGGAUCACCCAUGUAAAUAGGGCCAAAGGCUAGAUC			41.7 nM	175 nM
UUCCUACAUGAGGAUCACCCAUGUGAGGAUAUGCAUCGUAUUAUUCUCGUAUGUAGUAGCAGAAGGCGCAUUGG			25.9 nM	89.6 nM
AAAGUUGGUAGGCCCUCGGAACAUGAGGAUCACCCAUGUAAGGAGGAUAUGCCCGGUACCCGCUGGCAGAAGGCCUUAUAAGAA			28.2 nM	239 nM
AUCAGCUCGUGAGGAUAUACAUGAUAGAUCGAUUAAUUAAUUAAUUUAACAUGAGGAUCACCCAUGUAGAAGGUACGAGCUGAU			52.3 nM	50.5 nM
UGAUAGGACAGAGGAUAUGCGUGCUGGUGAUACUAGCAAAGUAUCGUGACAUGAGGAUCACCCAUGUAGAAGGCUGUCCUAUCU			28 nM	68.4 nM
CCGGAAUCCUAGGAUAUGCUAGACGAGAGUCUAGCAGAAGGAGGAACAUGAGGAUCACCCAUGUGUCCUACCGG			17.7 nM	21 nM

Sequence	apparent Kd [1]	apparent Kd [2]	apparent Kd [3]	apparent Kd [4]
CGAAAACCACAGAAGGCCCGGGACAUGAGGAUCACCCAUGUAGAAAGUGGGAGGAUAUGUGUACGCGGCGUGCUGACCUCGUGA	232 nM	27.4 nM		
CAGCGGAGCCUAGGAUAUGCGACAUGAGGAUCACCCAUGUACGCCAAAACGUCACCAUGGGUCUCGCAGAAGGAGGAAACACUG			54.7 nM	24.3 nM
CGGCCCGAUCGAGGAUAUAAGUCUAGGACAUGAGGAUCACCCAUGUAUGUCUUAGAAGGCGAUCGGGCCAGCCUGUUACAGGCA	28.5 nM	6.43 nM		
AGUUAAUAUCGAGGAUAUGUCUAGACACAUGAGGAUCACCCAUGUAUGUGUAUAGAAGGCGAAAUUAAAAGCAUGUUACAUGCA	31.1 nM	19.5 nM		
AAAUCGGCAGGAUAUACAUGAAAAUUAAAAAAAAAAAAAAAACAUGAGGAUCACCCAUGUAGAAGGGUCAAAAA			88.9 nM	89.2 nM
UGUCGGAGCAGAGGAUAUACAUGAGGAUCACCCAUGUAAUAAAGUGAAGCCUGGAAACAGGCAAUGUAGAAGGCUGCUCCGAUA			12 nM	88.6 nM
CAGUACUGAGGAUAUACAUGAGGAUCACCCAUGUGUUCCAGCUAGGAAUCUAGCAAAAGUAGAAGGCAGUACUG			25.9 nM	449 nM
UGGACCAGUACAGGAUAUGGUGACGCACAUGAGGAUCACCCAUGUCCGCAGCGUGCUCAGCACGCCCAGAAGGGUACUGAUUCG	718 nM	76.4 nM		
GCACGGCAUGUAGGAUAUCGAGCUCAAAGAGCUCGAGAAGGACAUGAGGAUCACCCAUGUGCUCACAGACAGUGAGCGCUGUGC			25.1 nM	91.5 nM
GGCCCGUCUGUUAGGAUAUUGUCGAACUUUAGCGGCGAGAAGGAACAUGAGGAUCACCCAUGUCCCAACUGGGA			25.5 nM	196 nM
UUUCCUUGUGUGAGGAUAUACUUGUUUGUGUUUUUGUAGAAGGCACAUGAGGAUCACCCAUGUACUCUUUCCUG			35.1 nM	54.3 nM
AUAAAUCAUGUAGGAUAUGCGUGGCGAAGCUAUGCAGAAGGACAUGAGGAUCACCCAUGUCUUUCCGUCUGCGUACAGACGGGA			30.9 nM	225 nM
GUUUAUUUACAGAAGGUGUUUUACAUGAGGAUCACCCAUGUUUAAAGGUAUAAAGAAUUUAUUUACAAGGAUAUGUACAAUUUU	34.1 nM	22.1 nM		
UGUCUGAUCUAAUAACAUGAGGAUCACCCAUGUGUUCACAACUAGGAUAUCGAUUGUUAAGAAAUCGAGAAGGAGUAUACAUUA			44.8 nM	50.8 nM
AGCAUGUGAGGAUAUGUGACCCUCAUCCGAAGGACGAGGGAAUAGAAGGCACAUGAGGAUCACCCAUGUGAUGA			46.2 nM	188 nM
GUACGUGGACAGAAGGCGACAUGAGGAUCACCCAUGUUGGCUCGGGUACGAGCGAUCCGCGUGAUUGAGGAUAUGUCUGCGGGC			20 nM	80.8 nM
GUCAGCUCGUGAGGAUAUACAACACUGCUUCGGCAGUGUAUUAAGAUCACAUGAGGAUCACCCAUGUAGAAGGCCCGAGCUGAU			10.2 nM	139 nM
GCCAUCGCAUGAGGAUAUGCUCCGGUUUCCGGAGCAGAAGGCAUGUCACAAGACAUGAGGAUCACCCAUGUAGUUAAGAUGGCA	185 nM	8.88 nM		
